# Assays:
# Type in all cases: functional
# [1] = Cytotoxicity against human NCI-ADR-RES cells assessed as cell growth at 10^-7 M after 48 hrs by SRB assay; conditions: read-out: Activity
# CAKI-1 [2] = experiment: Cytotoxicity against human Caki1 cells assessed as cell growth at 10^-7 M after 48 hrs by SRB assay; conditions: CAKI-1, 48 h, read-out: Activity
# Summary of the method: (§1)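 NCI-60 screen: lines kept in RPMI 1640 with 5% FBS, seeded at 5000–40,000 cells/well by doubling time, preincubated 24 h at 37 °C in 5% CO2. Time-zero plates TCA-fixed at drug addition. DMSO stocks diluted in medium, 48 h exposure. Fixation in cold TCA (final 10% adherent, 16% suspension), 0.4% SRB stain, solubilised in 10 mM Tris base, A515. Percent growth computed against control and time-zero.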
# CCRF-CEM = experiment: Cytotoxicity against human CCRF-CEM cells assessed as cell growth at 10^-6 M after 48 hrs by SRB assay; conditions: read-out: Activity; summary of the method: as §1
# UO-31 = experiment: Cytotoxicity against human UO31 cells assessed as cell growth at 10^-4 M after 48 hrs by SRB assay; conditions: UO-31, 48 h, read-out: Activity
# ACHN [3] = experiment: Cytotoxicity against human ACHN cells assessed as cell growth at 10^-8 M after 48 hrs by SRB assay; conditions: read-out: Activity; summary of the method: as §1
# DU-145 = experiment: Cytotoxicity against human DU145 cells assessed as cell growth at 10^-7 M after 48 hrs by SRB assay; conditions: DU-145, 48 h, read-out: Activity; summary of the method: as §1
# HCT-116 = experiment: Cytotoxicity against human HCT116 cells assessed as cell growth at 10^-4 M after 48 hrs by SRB assay; conditions: HCT-116, 48 h, read-out: Activity
# Summary of the method: (§2)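 NCI-60 five-dose screen. Cells were grown in RPMI 1640 with 5% FBS and seeded at 5000–40,000 cells/well according to doubling time. They were pre-incubated 24 h at 37 °C in 5% CO₂, and time-zero (Tz) plates were TCA-fixed at drug addition. Five 10-fold dilutions of DMSO stock were applied for 48 h. Read-out was SRB staining, 515 nm absorbance, with percent growth calculated versus Tz and untreated control.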
# UACC-257 = experiment: Cytotoxicity against human UACC257 cells assessed as cell growth at 10^-7 M after 48 hrs by SRB assay; conditions: UACC-257, 48 h, read-out: Activity
# A498 = experiment: Cytotoxicity against human A498 cells assessed as cell growth at 10^-8 M after 48 hrs by SRB assay; conditions: A498, 48 h, read-out: Activity; summary of the method: as §1
# COLO = experiment: Cytotoxicity against human COLO […] cells assessed as cell growth at 10^-8 M after 48 hrs by SRB assay; conditions: read-out: Activity; summary of the method: as §1
# LOX IMVI = experiment: Growth inhibition of human LOXIMVI cells after 48 hrs by SRB assay
# Summary of the method: (§3)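 Adherent NCI-60 lines grown in RPMI 1640 with 5% FBS, seeded at 5000–40,000 cells/well, and preincubated 24 h at 37 °C, 5% CO2. Compound, stocked in DMSO, given either once at 10^-5 M or at five 10-fold dilutions for 48 h. Cells fixed with cold TCA (final 10%), stained with 0.4% SRB, and read at 515 nm. GI50 taken as 50% reduction in net protein increase versus time-zero and control plates.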
# MDA-MB-435 = experiment: Cytotoxicity against human MDA-MB-435 cells assessed as cell growth at 10^-4 M after 48 hrs by SRB assay; conditions: MDA-MB-435, 48 h, read-out: Activity
# SNB-19 = experiment: Growth inhibition of human SNB19 cells after 48 hrs by SRB assay; conditions: SNB-19, 48 h; for CC50: read-out: LC50 (the source's name); summary of the method: as §3
# M14 = experiment: Cytotoxicity against human M14 cells assessed as cell growth at 10^-4 M after 48 hrs by SRB assay; conditions: M14, 48 h, read-out: Activity
# U-251 [4] = experiment: Cytotoxicity against human U251 cells assessed as cell growth at 10^-8 M after 48 hrs by SRB assay; conditions: U-251, 48 h, read-out: Activity
# [5] = Cytotoxicity against human […] cells assessed as cell growth at 10^-5 M after 48 hrs by SRB assay; conditions: RPMI8266, 48 h, read-out: Activity
# U-251 [6] = experiment: Growth inhibition of human U251 cells after 48 hrs by SRB assay; conditions: U-251, 48 h; summary of the method: as §3
# HOP-62 = experiment: Cytotoxicity against human HOP62 cells assessed as cell growth at 10^-8 M after 48 hrs by SRB assay; conditions: HOP-62, 48 h, read-out: Activity; summary of the method: as §2
# OVCAR-4 = experiment: Cytotoxicity against human OVCAR4 cells assessed as cell growth at 10^-6 M after 48 hrs by SRB assay; conditions: OVCAR-4, 48 h, read-out: Activity
# PC-3 = experiment: Cytotoxicity against human PC3 cells assessed as cell growth at 10^-8 M after 48 hrs by SRB assay; conditions: PC-3, 48 h, read-out: Activity
# MDA-MB-468 = experiment: Cytotoxicity against human MDA-MB-468 cells assessed as cell growth at 10^-8 M after 48 hrs by SRB assay; conditions: MDA-MB-468, 48 h, read-out: Activity
# NCI-H322M = experiment: Cytotoxicity against human NCI-H322M cells assessed as cell growth at 10^-5 M after 48 hrs by SRB assay; conditions: read-out: Activity
# ACHN [7] = experiment: Growth inhibition of human ACHN cells after 48 hrs by SRB assay; conditions: for CC50: read-out: LC50 (the source's name)
# Summary of the method: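 Same 48 h NCI-60 five-dose SRB protocol. Adherent lines were fixed with cold TCA at 10% final; suspension lines such as CCRF-CEM were fixed with 16% final TCA. Stain was 0.4% SRB in 1% acetic acid for 10 min, solubilized in 10 mM Tris base and read at 515 nm. GI50 came from log concentration–growth curves, solving [(Ti−Tz)/(C−Tz)]×100 = 50.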
# SF-295 = experiment: Cytotoxicity against human SF295 cells assessed as cell growth at 10^-4 M after 48 hrs by SRB assay; conditions: SF-295, 48 h, read-out: Activity
# TK-10 = experiment: Cytotoxicity against human TK10 cells assessed as cell growth at 10^-6 M after 48 hrs by SRB assay; conditions: TK-10, 48 h, read-out: Activity
# CAKI-1 [8] = experiment: Cytotoxicity against human Caki1 cells assessed as cell growth at 10^-6 M after 48 hrs by SRB assay; conditions: CAKI-1, 48 h, read-out: Activity; summary of the method: as §1
# NCI-H522 = experiment: Cytotoxicity against human NCI-H522 cells assessed as cell growth at 10^-5 M after 48 hrs by SRB assay; conditions: NCI-H522, 48 h, read-out: Activity
# RXF 393 = experiment: Cytotoxicity against human RXF393 cells assessed as cell growth at 10^-5 M after 48 hrs by SRB assay; conditions: RXF 393, 48 h, read-out: Activity
# MOLT-4 = experiment: Cytotoxicity against human MOLT4 cells assessed as cell growth at 10^-5 M after 48 hrs by SRB assay; conditions: MOLT-4, 48 h, read-out: Activity
SMILES,growth at 0.1 µM [1] [%],growth at 0.1 µM (CAKI-1 [2]) [%],growth at 1 µM (CCRF-CEM) [%],growth at 100 µM (UO-31) [%],growth at 0.01 µM (ACHN [3]) [%],growth at 0.1 µM (DU-145) [%],growth at 100 µM (HCT-116) [%],growth at 0.1 µM (UACC-257) [%],growth at 0.01 µM (A498) [%],growth at 0.01 µM (COLO) [%],GI50 (LOX IMVI) [µM],"LC50 (lethal concentration, 50% net cell kill) (LOX IMVI) [µM]",TGI (LOX IMVI) [µM],growth at 100 µM (MDA-MB-435) [%],GI50 (SNB-19) [µM],TGI (SNB-19) [µM],CC50 (SNB-19) [µM],growth at 100 µM (M14) [%],growth at 0.01 µM (U-251 [4]) [%],growth at 10 µM [5] [%],also measured
COc1ccc(-c2nn3cc(-c4ccc(O)cc4O)nc3s2)cc1,99,90,74,-10,103,96,-55,92,82,104,2.58,> 100,31.4,-38,3.57,> 100,> 100,-49,97,10,GI50 (U-251 [6]): 1.7 µM; LC50 (U-251 [6]): > 100 µM; TGI (U-251 [6]): 4.48 µM; growth at 0.01 µM (HOP-62): 95%; growth at 1 µM (OVCAR-4): 68%; growth at 0.01 µM (PC-3): 96%; growth at 0.01 µM (MDA-MB-468): 96%; growth at 10 µM (NCI-H322M): 23%; GI50 (ACHN [7]): 3.52 µM; TGI (ACHN [7]): > 100 µM; CC50 (ACHN [7]): > 100 µM; growth at 100 µM (SF-295): -13%; growth at 1 µM (TK-10): 101%; growth at 1 µM (CAKI-1 [8]): 69%; growth at 10 µM (NCI-H522): 1%; growth at 10 µM (RXF 393): -83%; growth at 10 µM (MOLT-4): 20%
COc1ccc(-c2nn3cc(-c4cccc(N)c4)nc3s2)cc1,96,76,63,-63,106,103,-91,109,87,103,3.38,> 100,29.5,-53,12.4,> 100,> 100,-54,106,6,GI50 (U-251 [6]): 7.65 µM; LC50 (U-251 [6]): > 100 µM; TGI (U-251 [6]): 52.1 µM; growth at 0.01 µM (HOP-62): 97%; growth at 1 µM (OVCAR-4): 60%; growth at 0.01 µM (PC-3): 91%; growth at 0.01 µM (MDA-MB-468): 94%; growth at 10 µM (NCI-H322M): 44%; GI50 (ACHN [7]): 4.5 µM; TGI (ACHN [7]): 21.8 µM; CC50 (ACHN [7]): 91.3 µM; growth at 100 µM (SF-295): -27%; growth at 1 µM (TK-10): 118%; growth at 1 µM (CAKI-1 [8]): 46%; growth at 10 µM (NCI-H522): 13%; growth at 10 µM (RXF 393): -31%; growth at 10 µM (MOLT-4): 21%

# — ChEMBL document CHEMBL2146441, “2,6-Disubstituted imidazo[2,1-b][1,3,4]thiadiazoles: search for anticancer agents” (2012)
